# Calls of active or inactive are those of the source. The calls are words filed in the database; no cut-off is given here.
# Columns and labels:
# COLO 205 = test: Induction of cell cycle arrest in human COLO 205 cells assessed as cells accumulation at S phase at 1 umol/L incubated for 48 hrs by propidium iodide staining based flow cytometric analysis (reference value: 9%); type: functional; conditions: dose 1 µmol/L, at 1 µM
# Procedure, shortened: (§1)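 COLO 205, MCF-7 or NCI-H929 cells seeded in 96-well plates overnight at 37°C, then exposed to DMSO or increasing compound concentrations for 24 or 48 h. Fixed and stained with propidium iodide (Vindelov method), then analysed by flow cytometry for sub-G1, G1, S and G2-M fractions. Experiment repeated twice.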
# [1] = Inhibition of N-terminal His6-tagged recombinant full-length human CDK5/N-terminal GST-tagged recombinant full-length human p35 expressed in baculovirus infected Sf21 cells at 3 uM by filter binding assay relative to control; conditions: condition cancer
# Procedure, shortened: (§2)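 Outsourced single-concentration screen in a commercial panel of 233 protein kinases, run as radiometric filter-binding activity assays. Test agent was tested at 0.3 or 3 µmol/L, as given in each line, from a 10 mmol/L DMSO stock. Activity is expressed as percent inhibition relative to control.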
# [2] = target: Serine/threonine-protein kinase TAO2 (Homo sapiens) (UniProt Q9UL54); test: Inhibition of N-terminal 6His-tagged recombinant human TAO2 expressed in Sf21 cells at 0.3 uM by filter binding assay relative to control; procedure, shortened: as §2
# [3] = Toxicity in nu/nu CD-1 mouse xenografted with human BXPC-3 cells assessed as reduction in body weight at 30 mg/kg, po for 21 days relative to control; type: organism-based; conditions: in vivo, 504 h, time 21 day
# [4] = target: Calcium/calmodulin-dependent protein kinase type IV (Homo sapiens) (UniProt Q16566); test: Inhibition of C-terminal His6-tagged recombinant full length human CaMKIV expressed in baculovirus infected Sf21 cells at 0.3 uM by filter binding assay relative to control
# Sequence of Calcium/calmodulin-dependent protein kinase type IV (Homo sapiens) (Q16566 whole entry): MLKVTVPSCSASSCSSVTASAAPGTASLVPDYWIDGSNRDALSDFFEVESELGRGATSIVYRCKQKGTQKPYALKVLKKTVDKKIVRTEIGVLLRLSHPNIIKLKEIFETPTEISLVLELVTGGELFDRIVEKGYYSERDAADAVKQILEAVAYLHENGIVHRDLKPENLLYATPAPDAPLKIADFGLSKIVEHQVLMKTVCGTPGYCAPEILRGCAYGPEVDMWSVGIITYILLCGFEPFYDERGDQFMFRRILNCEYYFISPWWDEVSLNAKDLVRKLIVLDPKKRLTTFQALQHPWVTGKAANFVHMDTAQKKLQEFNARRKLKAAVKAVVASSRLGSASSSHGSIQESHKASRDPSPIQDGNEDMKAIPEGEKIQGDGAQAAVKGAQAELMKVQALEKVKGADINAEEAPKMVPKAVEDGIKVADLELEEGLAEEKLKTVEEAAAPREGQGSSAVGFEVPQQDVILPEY
# Procedure, shortened: (§3)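 KinaseProfiler panel of 233 kinases: radiometric filter-binding activity assays with compound at 0.3 or 3 µmol/L. Read-out is percent inhibition.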
# [5] = Inhibition of […] N-terminal 6His-tagged full length human P110delta/full length human p85beta expressed in baculovirus infected Sf21 cells at 3 uM by filter binding assay relative to control; conditions: condition cancer
# [6] = target: Tyrosine-protein kinase Lck (Homo sapiens, UniProt P06239); test: Inhibition of LCK (unknown origin)
# Sequence of Tyrosine-protein kinase Lck (P06239 whole entry): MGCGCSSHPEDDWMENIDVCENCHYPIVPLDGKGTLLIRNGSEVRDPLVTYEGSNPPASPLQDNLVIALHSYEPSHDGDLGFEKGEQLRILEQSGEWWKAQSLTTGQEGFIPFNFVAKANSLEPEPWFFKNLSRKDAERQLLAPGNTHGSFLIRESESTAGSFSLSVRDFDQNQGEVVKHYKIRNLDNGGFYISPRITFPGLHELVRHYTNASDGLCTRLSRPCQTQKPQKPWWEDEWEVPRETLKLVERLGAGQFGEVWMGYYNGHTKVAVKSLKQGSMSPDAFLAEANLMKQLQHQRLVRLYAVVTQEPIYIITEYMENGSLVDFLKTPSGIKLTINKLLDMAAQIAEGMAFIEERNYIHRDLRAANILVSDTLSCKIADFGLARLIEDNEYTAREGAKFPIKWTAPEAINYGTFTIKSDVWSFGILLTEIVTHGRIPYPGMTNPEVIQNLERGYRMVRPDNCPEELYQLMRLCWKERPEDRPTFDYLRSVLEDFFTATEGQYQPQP
# [7] = target: Tyrosine-protein kinase BTK (Homo sapiens, UniProt Q06187); test: Inhibition of N-terminal His6-tagged recombinant full-length human BTK expressed in baculovirus infected Sf21 cells at 0.3 uM by filter binding assay relative to control; procedure, shortened: as §2
# A673 = test: Antiproliferative activity against human A673 cells assessed as reduction in cell viability after 72 hrs by CellTiter-Glo assay; type: functional, cell-based; conditions: A673, 72 h
# Procedure, shortened: (§4)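 Cells seeded in 96-well plates, left overnight at 37°C, then exposed to a range of test concentrations for 72 h. Viability read by CellTiter-Glo luminescence; IC50 from four-parameter curve fit. Lines kept at 37°C, 5% CO2, in recommended growth medium.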
# [8] = target: Serine/threonine-protein kinase 17A (Homo sapiens) (UniProt Q9UEE5); test: Inhibition of N-terminal 6His-tagged recombinant full-length human DRAK1 expressed in baculovirus infected Sf21 cells at 3 uM by filter binding assay relative to control; procedure, shortened: as §3
# [9] = Antiproliferative activity against human SUPM2 cells assessed as reduction in cell viability after 72 hrs by CellTiter-Glo assay; type: functional, cell-based; conditions: SUP-M2, 72 h; procedure, shortened: as §4
# [10] = target: Glycogen synthase kinase-3 alpha (Homo sapiens) (UniProt P49840); test: Inhibition of N-terminal His6-tagged recombinant human GSK3alpha (2 to end residues) expressed in Sf21 cells at 0.3 uM by filter binding assay relative to control
# Sequence of Glycogen synthase kinase-3 alpha (Homo sapiens) (P49840 2-483 limits assumed): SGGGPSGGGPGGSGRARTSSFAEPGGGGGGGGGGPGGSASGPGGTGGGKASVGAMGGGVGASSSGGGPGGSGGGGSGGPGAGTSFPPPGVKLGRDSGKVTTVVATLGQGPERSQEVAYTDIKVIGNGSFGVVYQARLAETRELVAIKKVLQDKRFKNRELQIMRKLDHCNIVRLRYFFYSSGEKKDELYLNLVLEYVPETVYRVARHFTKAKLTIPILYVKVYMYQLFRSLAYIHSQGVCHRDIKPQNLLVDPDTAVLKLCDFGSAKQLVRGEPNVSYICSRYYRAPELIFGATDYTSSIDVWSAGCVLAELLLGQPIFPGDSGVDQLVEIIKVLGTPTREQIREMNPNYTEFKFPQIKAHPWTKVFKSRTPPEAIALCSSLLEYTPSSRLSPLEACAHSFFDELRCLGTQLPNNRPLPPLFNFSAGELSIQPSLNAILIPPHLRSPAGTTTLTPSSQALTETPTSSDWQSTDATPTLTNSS
# [11] = target: Insulin receptor (Mus musculus) (UniProt P15208); conditions: CD-1, dose 30.0 mg/kg, route po, time 4.0 hrs
# [12] = target: Phosphatidylinositol 4,5-bisphosphate 3-kinase catalytic subunit delta isoform (Homo sapiens, UniProt O00329); test: Inhibition of PI3Kdelta (unknown origin)
# Sequence of Phosphatidylinositol 4,5-bisphosphate 3-kinase catalytic subunit delta isoform (O00329 whole entry, canonical isoform): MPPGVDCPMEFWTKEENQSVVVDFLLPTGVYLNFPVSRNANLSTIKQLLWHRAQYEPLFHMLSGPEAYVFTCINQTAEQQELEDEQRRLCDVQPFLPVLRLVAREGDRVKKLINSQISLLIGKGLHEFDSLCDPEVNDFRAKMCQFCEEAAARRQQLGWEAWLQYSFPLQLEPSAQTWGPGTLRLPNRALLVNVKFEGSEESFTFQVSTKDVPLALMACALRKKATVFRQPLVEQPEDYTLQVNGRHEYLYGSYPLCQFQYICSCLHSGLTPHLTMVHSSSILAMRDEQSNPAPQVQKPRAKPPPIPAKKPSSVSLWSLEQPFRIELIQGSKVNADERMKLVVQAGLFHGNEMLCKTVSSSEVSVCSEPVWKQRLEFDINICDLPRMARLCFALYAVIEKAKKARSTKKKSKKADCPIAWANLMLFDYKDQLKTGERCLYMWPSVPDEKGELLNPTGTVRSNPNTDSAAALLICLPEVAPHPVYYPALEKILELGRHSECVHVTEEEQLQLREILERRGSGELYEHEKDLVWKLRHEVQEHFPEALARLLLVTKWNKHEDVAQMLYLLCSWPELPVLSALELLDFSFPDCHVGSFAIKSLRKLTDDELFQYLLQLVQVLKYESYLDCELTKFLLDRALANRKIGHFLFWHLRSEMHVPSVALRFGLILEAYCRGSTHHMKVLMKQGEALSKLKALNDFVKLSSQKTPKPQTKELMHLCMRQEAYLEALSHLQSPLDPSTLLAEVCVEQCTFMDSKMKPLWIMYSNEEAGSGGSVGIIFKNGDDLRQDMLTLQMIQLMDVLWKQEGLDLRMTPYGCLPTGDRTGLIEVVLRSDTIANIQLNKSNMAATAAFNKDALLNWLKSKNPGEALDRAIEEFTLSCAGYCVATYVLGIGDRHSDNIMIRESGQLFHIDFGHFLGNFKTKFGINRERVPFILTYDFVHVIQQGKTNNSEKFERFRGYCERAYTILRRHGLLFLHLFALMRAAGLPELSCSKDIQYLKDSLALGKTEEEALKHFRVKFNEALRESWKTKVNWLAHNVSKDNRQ
# [13] = target: Serine/threonine-protein kinase Sgk2 (Homo sapiens) (UniProt Q9HBY8); test: Inhibition of human SGK2 at 3 uM by filter binding assay relative to control
# Sequence of Serine/threonine-protein kinase Sgk2 (Homo sapiens) (Q9HBY8 whole entry): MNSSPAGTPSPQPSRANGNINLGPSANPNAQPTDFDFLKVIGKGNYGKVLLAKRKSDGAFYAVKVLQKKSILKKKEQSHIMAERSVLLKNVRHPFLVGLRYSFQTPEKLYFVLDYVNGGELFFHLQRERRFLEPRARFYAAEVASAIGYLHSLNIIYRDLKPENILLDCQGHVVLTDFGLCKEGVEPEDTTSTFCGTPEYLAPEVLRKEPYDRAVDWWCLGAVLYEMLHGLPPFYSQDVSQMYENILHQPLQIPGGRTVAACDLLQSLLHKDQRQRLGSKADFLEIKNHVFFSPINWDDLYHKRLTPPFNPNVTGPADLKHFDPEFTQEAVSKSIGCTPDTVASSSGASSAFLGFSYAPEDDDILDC
# HeLa = test: Antiproliferative activity against human HeLa cells assessed as reduction in cell viability after 72 hrs by CellTiter-Glo assay; type: functional, cell-based; procedure, shortened: as §4
# [14] = target: Testis-specific serine/threonine-protein kinase 1 (Homo sapiens) (UniProt Q9BXA7); test: Inhibition of 6His-tagged recombinant human full length TSSK1 expressed in baculovirus infected Sf21 cells at 0.3 uM by filter binding assay relative to control; procedure, shortened: as §3
# HN5 = test: Antiproliferative activity against human HN5 cells assessed as reduction in cell viability after 72 hrs by CellTiter-Glo assay; type: functional, cell-based; conditions: HN5, 72 h; procedure, shortened: as §4
# Aurora kinase A = Aurora kinase A (Homo sapiens, UniProt O14965); test: Inhibition of N-terminal 6His-tagged recombinant full-length human Aurora-A expressed in Sf21 cells by filter binding assay
# Sequence of Aurora kinase A (O14965 whole entry): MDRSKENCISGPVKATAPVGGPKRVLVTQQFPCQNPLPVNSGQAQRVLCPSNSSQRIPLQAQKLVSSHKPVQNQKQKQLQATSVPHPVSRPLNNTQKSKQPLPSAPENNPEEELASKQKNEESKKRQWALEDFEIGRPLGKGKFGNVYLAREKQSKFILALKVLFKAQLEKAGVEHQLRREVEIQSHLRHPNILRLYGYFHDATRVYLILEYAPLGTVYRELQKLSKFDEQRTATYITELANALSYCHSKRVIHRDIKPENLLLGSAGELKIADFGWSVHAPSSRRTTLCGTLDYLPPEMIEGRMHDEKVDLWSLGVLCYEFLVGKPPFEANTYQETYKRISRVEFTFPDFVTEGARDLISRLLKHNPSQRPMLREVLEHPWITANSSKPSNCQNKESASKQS
# [15] = target: Vascular endothelial growth factor receptor 1 (Homo sapiens) (UniProt P17948); test: Inhibition of N-terminal GST-tagged recombinant human Flt1 (783 to end residues) expressed in baculovirus infected Sf21 cells at 0.3 uM by filter binding assay relative to control; procedure, shortened: as §2
# [16] = target: Mitogen-activated protein kinase 1 (Homo sapiens) (UniProt P28482); test: Inhibition of N-terminal GST-tagged recombinant human MAPK2 expressed in Escherichia coli at 0.3 uM by filter binding assay relative to control; procedure, shortened: as §2
# [17] = target: Tyrosine-protein kinase Fyn (Homo sapiens, UniProt P06241); test: Inhibition of FYN (unknown origin)
# Sequence of Tyrosine-protein kinase Fyn (P06241 whole entry): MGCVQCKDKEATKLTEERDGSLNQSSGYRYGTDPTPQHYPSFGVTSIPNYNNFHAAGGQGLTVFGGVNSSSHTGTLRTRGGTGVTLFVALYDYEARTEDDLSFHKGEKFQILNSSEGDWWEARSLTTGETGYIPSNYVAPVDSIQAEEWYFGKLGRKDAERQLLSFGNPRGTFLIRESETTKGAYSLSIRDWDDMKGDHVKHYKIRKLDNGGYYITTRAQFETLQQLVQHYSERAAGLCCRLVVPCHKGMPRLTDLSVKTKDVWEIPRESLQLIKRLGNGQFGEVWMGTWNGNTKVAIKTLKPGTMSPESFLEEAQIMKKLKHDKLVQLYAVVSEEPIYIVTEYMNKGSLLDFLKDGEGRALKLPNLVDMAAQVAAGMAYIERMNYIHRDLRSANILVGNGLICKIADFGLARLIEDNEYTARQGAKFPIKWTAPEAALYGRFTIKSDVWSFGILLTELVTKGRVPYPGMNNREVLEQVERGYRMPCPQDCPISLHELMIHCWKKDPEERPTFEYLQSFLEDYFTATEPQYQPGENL
# [18] = target: Serine/threonine-protein kinase tousled-like 2 (Homo sapiens) (UniProt Q86UE8); test: Inhibition of N-terminal 6His-tagged recombinant human TLK2 (388 to end residues) expressed in baculovirus infected Sf21 cells at 0.3 uM by filter binding assay relative to control; procedure, shortened: as §2
# [19] = target: Serine/threonine-protein kinase D2 (PRKD2) (Homo sapiens) (UniProt Q9BZL6); test: Inhibition of N-terminal His6 tagged, recombinant full-length human PKD2 expressed in Sf21 cells at 0.3 uM by filter binding assay relative to control
# Sequence of Serine/threonine-protein kinase D2 (PRKD2) (Homo sapiens) (Q9BZL6 whole entry, looked up): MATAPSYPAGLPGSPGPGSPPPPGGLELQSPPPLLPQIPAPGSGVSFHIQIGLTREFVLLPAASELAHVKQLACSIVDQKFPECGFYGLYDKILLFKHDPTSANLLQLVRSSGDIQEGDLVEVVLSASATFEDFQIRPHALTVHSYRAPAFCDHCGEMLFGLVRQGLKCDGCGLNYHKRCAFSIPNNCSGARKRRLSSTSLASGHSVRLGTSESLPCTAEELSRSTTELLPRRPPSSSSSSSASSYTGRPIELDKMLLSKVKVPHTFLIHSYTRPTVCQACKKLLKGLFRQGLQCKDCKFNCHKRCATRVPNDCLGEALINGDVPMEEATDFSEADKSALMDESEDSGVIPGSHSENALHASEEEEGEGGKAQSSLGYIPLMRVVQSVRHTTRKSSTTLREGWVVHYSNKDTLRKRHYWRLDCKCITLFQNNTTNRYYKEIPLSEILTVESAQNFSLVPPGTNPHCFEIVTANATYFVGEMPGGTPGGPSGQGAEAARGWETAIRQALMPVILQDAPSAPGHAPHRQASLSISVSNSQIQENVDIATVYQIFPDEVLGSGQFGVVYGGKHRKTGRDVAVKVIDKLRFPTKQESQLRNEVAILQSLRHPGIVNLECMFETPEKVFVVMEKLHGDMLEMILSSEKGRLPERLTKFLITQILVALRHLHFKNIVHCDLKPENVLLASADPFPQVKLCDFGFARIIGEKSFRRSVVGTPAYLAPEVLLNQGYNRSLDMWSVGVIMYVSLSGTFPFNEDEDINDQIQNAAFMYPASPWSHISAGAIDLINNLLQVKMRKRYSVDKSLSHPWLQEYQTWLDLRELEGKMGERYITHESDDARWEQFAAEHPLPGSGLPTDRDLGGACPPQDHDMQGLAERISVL
# MCF7 = test: Induction of cell cycle arrest in human MCF7 cells assessed as cells accumulation at G2 phase at 1 umol/L incubated for 48 hrs by propidium iodide staining based flow cytometric analysis (reference value: 17%); type: functional; conditions: dose 1 µmol/L, at 1 µM; procedure, shortened: as §1
# [20] = target: Protein-tyrosine kinase 2-beta (Homo sapiens) (UniProt Q14289); test: Inhibition of N-Terminal His6-tagged recombinant full-length human Pyk2 expressed in baculovirus infected Sf21 cells at 0.3 uM by filter binding assay relative to control; procedure, shortened: as §3
# [21] = target: Homeodomain-interacting protein kinase 2 (Homo sapiens) (UniProt Q9H2X6); test: Inhibition of N-terminal His6-tagged recombinant human HIPK2 (165 to 564 residues) expressed in baculovirus infected Sf21 cells at 3 uM by filter binding assay relative to control
compound,measurement,setting,value
CCc1cc(Nc2nccc(-c3c(-c4ccc(OC)c(C(=O)Nc5c(F)cccc5F)c4)nc4ccccn34)n2)c(OC)cc1N1CCC(N2CCN(S(C)(=O)=O)CC2)CC1,Activity,COLO 205,6%
same,inhibition at 3 µM,[1],-24%
same,inhibition,[2],1%
same,Activity,[3],Non-Toxic
same,inhibition,[4],11%
same,inhibition at 3 µM,[5],2%
same,IC50,[6],8 µM
same,inhibition,[7],11%
same,IC50,A673,> 30 µM
same,inhibition,[8],10%
same,IC50,[9],> 30 µM
same,inhibition,[10],-10%
same,inhibition,[11],inactive
same,IC50,[12],> 10 µM
same,inhibition,[13],25%
same,IC50,HeLa,> 20 µM
same,inhibition,[14],10%
same,IC50,HN5,> 20 µM
same,IC50,Aurora kinase A,0.159 µM
same,inhibition,[15],10%
same,inhibition,[16],-10%
same,IC50,[17],6.3 µM
same,inhibition,[18],0%
same,inhibition,[19],4%
same,Activity,MCF7,11%
same,inhibition,[20],21%
same,inhibition,[21],4%
